{"source": "ChEMBL document CHEMBL4325886", "about": "“Synthesis and SAR studies of novel benzodiazepinedione-based inhibitors of Clostridium difficile (C. difficile) toxin B (TcdB)” (Bioorg Med Chem Lett, 2018)", "key": {"Toxin B [1]": {"target": "T1, Toxin B (Clostridioides difficile, UniProt P18177)", "T1 sequence (P18177 whole entry)": "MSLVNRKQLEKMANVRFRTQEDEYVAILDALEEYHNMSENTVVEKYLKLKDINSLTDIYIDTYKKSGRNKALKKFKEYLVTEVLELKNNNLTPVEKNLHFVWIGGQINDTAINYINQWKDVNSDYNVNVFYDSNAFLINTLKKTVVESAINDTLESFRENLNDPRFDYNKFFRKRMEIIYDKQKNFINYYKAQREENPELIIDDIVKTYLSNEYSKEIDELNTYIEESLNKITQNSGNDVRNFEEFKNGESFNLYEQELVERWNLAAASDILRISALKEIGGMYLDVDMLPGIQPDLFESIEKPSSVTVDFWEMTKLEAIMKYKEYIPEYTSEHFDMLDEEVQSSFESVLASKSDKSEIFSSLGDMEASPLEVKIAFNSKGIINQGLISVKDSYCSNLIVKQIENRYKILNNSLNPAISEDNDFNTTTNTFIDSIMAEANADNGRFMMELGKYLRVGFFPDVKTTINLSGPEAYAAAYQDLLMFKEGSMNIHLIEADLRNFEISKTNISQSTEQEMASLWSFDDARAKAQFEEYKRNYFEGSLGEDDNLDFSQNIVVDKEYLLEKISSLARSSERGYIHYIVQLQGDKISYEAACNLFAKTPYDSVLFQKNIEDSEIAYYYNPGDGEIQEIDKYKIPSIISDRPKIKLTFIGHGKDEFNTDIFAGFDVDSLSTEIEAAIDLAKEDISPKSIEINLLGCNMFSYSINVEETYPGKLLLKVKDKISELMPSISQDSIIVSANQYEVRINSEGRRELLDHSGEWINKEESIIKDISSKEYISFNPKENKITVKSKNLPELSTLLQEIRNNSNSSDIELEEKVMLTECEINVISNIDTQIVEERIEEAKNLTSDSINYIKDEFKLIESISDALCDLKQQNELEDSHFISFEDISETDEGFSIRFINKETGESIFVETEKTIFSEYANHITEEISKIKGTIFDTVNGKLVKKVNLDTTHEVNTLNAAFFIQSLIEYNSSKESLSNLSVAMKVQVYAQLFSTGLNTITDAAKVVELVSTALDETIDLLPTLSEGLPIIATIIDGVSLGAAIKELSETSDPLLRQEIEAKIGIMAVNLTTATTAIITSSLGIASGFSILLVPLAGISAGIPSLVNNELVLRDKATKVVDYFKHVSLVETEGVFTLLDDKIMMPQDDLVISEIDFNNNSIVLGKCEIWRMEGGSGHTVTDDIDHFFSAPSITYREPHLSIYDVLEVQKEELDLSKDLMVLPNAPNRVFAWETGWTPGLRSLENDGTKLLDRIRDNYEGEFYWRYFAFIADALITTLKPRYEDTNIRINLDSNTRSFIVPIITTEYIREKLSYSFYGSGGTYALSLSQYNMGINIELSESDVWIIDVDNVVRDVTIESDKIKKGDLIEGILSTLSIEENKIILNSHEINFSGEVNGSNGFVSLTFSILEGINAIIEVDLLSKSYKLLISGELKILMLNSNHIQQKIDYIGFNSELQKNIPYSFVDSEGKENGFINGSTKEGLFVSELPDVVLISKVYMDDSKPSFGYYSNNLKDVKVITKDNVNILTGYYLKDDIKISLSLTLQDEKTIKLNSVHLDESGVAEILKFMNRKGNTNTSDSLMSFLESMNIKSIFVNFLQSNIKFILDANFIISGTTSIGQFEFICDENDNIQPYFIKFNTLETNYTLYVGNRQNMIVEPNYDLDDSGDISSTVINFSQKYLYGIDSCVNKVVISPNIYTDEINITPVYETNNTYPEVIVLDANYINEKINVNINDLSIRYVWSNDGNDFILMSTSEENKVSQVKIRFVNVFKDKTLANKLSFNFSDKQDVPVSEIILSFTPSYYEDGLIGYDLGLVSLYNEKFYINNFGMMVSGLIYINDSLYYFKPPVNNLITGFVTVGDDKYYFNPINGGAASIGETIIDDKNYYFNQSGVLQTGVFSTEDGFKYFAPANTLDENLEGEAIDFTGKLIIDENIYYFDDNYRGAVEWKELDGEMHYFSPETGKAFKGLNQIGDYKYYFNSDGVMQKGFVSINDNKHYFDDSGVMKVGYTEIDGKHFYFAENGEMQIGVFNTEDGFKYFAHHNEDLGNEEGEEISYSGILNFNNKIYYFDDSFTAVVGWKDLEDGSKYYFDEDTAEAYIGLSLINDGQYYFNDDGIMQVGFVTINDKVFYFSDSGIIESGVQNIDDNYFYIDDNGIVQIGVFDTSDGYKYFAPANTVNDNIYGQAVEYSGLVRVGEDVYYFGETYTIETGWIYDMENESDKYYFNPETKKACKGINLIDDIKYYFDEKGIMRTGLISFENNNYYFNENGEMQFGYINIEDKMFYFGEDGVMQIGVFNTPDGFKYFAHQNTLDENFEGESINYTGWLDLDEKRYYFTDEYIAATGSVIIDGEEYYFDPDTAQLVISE", "assay": "Inhibition of Clostridium difficile toxin B […] CHO cells assessed as reduction in caspase 3/7 activation pre-incubated for 1 hr before TcdB addition by luminescence based assay", "type": "cell-based"}, "Toxin A": {"target": "Toxin A (Clostridioides difficile, UniProt P16154)", "sequence (P16154 whole entry)": "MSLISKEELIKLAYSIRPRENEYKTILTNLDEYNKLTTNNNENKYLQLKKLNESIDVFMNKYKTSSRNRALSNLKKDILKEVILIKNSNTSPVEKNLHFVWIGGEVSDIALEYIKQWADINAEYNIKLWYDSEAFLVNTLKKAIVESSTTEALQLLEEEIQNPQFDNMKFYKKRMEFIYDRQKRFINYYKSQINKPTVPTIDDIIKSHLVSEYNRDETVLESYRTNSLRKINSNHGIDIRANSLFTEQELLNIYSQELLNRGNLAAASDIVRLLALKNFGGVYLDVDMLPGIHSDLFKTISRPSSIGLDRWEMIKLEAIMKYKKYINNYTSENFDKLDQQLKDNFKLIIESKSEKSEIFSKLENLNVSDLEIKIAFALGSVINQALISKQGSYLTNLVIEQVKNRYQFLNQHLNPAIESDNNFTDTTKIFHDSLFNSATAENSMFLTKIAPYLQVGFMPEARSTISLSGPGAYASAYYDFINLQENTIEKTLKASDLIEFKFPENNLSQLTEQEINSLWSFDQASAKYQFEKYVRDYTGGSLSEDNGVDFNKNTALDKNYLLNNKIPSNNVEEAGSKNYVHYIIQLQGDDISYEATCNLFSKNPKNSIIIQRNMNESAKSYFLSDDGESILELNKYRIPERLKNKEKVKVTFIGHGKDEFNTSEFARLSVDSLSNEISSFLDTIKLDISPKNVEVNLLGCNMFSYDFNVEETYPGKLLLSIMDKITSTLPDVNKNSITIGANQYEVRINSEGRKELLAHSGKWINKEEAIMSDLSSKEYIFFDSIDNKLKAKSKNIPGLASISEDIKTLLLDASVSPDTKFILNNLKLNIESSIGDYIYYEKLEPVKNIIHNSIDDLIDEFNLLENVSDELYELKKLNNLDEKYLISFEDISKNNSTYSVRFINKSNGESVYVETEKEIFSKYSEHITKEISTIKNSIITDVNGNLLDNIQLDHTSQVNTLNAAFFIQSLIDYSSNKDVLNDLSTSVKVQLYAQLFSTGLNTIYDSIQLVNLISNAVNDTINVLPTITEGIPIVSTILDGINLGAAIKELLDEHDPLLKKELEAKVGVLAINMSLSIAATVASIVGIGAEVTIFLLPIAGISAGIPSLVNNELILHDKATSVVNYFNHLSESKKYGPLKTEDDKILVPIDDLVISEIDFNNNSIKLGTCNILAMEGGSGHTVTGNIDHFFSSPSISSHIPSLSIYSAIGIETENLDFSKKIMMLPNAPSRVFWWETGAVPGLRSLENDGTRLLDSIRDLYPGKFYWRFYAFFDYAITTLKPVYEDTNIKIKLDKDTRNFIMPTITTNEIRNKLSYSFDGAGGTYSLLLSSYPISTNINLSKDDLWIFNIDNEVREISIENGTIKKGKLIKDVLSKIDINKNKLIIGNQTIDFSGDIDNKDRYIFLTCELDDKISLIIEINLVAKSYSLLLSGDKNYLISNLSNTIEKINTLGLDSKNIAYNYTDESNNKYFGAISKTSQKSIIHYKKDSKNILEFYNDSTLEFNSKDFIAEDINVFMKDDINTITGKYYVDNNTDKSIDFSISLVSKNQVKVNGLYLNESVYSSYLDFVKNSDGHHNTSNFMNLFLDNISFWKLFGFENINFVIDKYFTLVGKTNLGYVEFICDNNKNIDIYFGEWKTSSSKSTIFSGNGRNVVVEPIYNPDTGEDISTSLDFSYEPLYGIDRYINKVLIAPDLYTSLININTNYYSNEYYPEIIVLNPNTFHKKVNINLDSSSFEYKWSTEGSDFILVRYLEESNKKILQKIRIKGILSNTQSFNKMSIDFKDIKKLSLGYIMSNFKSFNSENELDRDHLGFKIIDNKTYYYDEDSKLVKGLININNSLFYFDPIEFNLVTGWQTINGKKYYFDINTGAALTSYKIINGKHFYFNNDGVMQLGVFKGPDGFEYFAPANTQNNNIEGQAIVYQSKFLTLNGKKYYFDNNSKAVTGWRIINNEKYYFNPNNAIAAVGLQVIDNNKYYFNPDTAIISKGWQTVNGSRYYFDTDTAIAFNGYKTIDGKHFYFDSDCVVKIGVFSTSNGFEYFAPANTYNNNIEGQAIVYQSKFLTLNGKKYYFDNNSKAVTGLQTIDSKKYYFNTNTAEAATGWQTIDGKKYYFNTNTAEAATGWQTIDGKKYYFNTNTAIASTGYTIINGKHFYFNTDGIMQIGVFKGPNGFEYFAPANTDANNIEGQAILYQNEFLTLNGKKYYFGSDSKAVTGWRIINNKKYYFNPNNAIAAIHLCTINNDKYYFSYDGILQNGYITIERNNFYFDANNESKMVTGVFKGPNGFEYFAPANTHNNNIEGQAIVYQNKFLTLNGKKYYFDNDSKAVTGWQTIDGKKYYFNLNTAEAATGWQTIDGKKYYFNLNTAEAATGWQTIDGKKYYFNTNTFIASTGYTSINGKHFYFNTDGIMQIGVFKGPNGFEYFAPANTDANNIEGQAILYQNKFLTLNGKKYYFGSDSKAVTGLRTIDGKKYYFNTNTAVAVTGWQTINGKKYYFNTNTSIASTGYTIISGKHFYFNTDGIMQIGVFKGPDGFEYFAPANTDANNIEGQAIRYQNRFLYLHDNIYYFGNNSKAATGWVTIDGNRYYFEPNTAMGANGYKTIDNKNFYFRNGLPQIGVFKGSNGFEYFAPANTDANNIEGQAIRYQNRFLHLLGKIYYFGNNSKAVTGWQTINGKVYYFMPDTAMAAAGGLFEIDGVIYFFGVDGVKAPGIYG", "assay": "Inhibition of Clostridium difficile toxin A […] CHO cells assessed as reduction in caspase 3/7 activation pre-incubated for 1 hr before TcdA addition by luminescence based assay", "type": "cell-based"}, "[2]": {"assay": "Metabolic stability in human liver microsomes assessed as parent compound remaining after 15 mins", "type": "ADME, Microsome", "settings": "read-out: Stability"}, "Toxin B [3]": {"target": "T1, Toxin B", "assay": "Inhibition of C-terminal 6-His tagged recombinant Clostridium difficile toxin B glucosyltransferase domain assessed as reduction in UDP-glucose hydrolysis activity using UDP-glucose substrate and ADP Alexa633 tracer incubated for 3 hrs by fluorescence polarization assay"}, "[4]": {"assay": "Metabolic stability in mouse liver microsomes assessed as parent compound remaining after 15 mins", "type": "ADME, Microsome", "settings": "read-out: Stability"}, "[5]": {"assay": "Metabolic stability in mouse plasma assessed as parent compound remaining after 2 hrs", "type": "ADME, cell-free", "settings": "read-out: Stability", "outline": "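Compound incubated in mouse plasma for 2 h. Parent compound remaining was measured, and the carboxylic acid hydrolysis product was also monitored.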"}}, "data": [{"smiles": "COc1cnc(NC(=O)c2ccc(CN3C(=O)c4ccc(Cl)cc4NC(=O)[C@H]3Cc3ccccn3)cc2Cl)nc1", "values": [{"measurement": "IC50", "setting": "Toxin B [1]", "value": 53, "unit": "nM"}, {"measurement": "IC50", "setting": "Toxin A", "value": 920, "unit": "nM"}, {"measurement": "remaining at 0.25 h", "setting": "[2]", "value": 73, "unit": "%"}, {"measurement": "IC50", "setting": "Toxin B [3]", "value": 4, "unit": "nM"}, {"measurement": "remaining at 0.25 h", "setting": "[4]", "value": 38, "unit": "%"}]}, {"smiles": "Cc1cccc(C(=O)c2ccc(CN3C(=O)c4ccc(Cl)cc4NC(=O)[C@H]3Cc3ccccn3)cc2)n1", "values": [{"measurement": "remaining at 0.25 h", "setting": "[2]", "value": 25, "unit": "%"}, {"measurement": "IC50", "setting": "Toxin B [3]", "value": 340, "unit": "nM"}, {"measurement": "remaining at 0.25 h", "setting": "[4]", "value": 3, "unit": "%"}]}, {"smiles": "COc1cc(CN2C(=O)c3ccc(Cl)cc3NC(=O)[C@H]2Cc2ccccn2)ccc1C(=O)Nc1ccc(C)cn1", "values": [{"measurement": "IC50", "setting": "Toxin B [1]", "value": 1900, "unit": "nM"}, {"measurement": "IC50", "setting": "Toxin A", "value": 11000, "unit": "nM"}, {"measurement": "remaining at 0.25 h", "setting": "[2]", "value": 62, "unit": "%"}, {"measurement": "IC50", "setting": "Toxin B [3]", "value": 9, "unit": "nM"}, {"measurement": "remaining at 0.25 h", "setting": "[4]", "value": 49, "unit": "%"}]}, {"smiles": "COc1cnc(NC(=O)c2ccc(CN3C(=O)c4ccc(Cl)cc4NC(=O)[C@H]3Cc3ccccn3)cc2Cl)cn1", "values": [{"measurement": "IC50", "setting": "Toxin B [1]", "value": 490, "unit": "nM"}, {"measurement": "IC50", "setting": "Toxin A", "value": 3400, "unit": "nM"}, {"measurement": "remaining at 0.25 h", "setting": "[2]", "value": 100, "unit": "%"}, {"measurement": "IC50", "setting": "Toxin B [3]", "value": 21, "unit": "nM"}, {"measurement": "remaining at 0.25 h", "setting": "[4]", "value": 68, "unit": "%"}]}, {"smiles": "Cc1cnc(NC(=O)c2ccc(CN3C(=O)c4ccc(Cl)cc4NC(=O)[C@H]3Cc3ccccn3)cc2Cl)nc1", "values": [{"measurement": "IC50", "setting": "Toxin B [1]", "value": 130, "unit": "nM"}, {"measurement": "IC50", "setting": "Toxin A", "value": 1500, "unit": "nM"}, {"measurement": "remaining at 0.25 h", "setting": "[2]", "value": 79, "unit": "%"}, {"measurement": "IC50", "setting": "Toxin B [3]", "value": 4, "unit": "nM"}, {"measurement": "remaining at 0.25 h", "setting": "[4]", "value": 33, "unit": "%"}]}, {"smiles": "Cc1cnc(NC(=O)c2ccc(CN3C(=O)c4ccc(Cl)cc4NC(=O)[C@H]3Cc3ccccn3)cc2C)nc1", "values": [{"measurement": "IC50", "setting": "Toxin B [1]", "value": 130, "unit": "nM"}, {"measurement": "IC50", "setting": "Toxin A", "value": 3000, "unit": "nM"}, {"measurement": "remaining at 0.25 h", "setting": "[2]", "value": 74, "unit": "%"}, {"measurement": "IC50", "setting": "Toxin B [3]", "value": 4, "unit": "nM"}, {"measurement": "remaining at 0.25 h", "setting": "[4]", "value": 44, "unit": "%"}]}, {"smiles": "Cc1ccnc(C(=O)c2ccc(CN3C(=O)c4ccc(Cl)cc4NC(=O)[C@H]3Cc3ccccn3)cc2)c1", "values": [{"measurement": "remaining at 0.25 h", "setting": "[2]", "value": 26, "unit": "%"}, {"measurement": "IC50", "setting": "Toxin B [3]", "value": 74, "unit": "nM"}, {"measurement": "remaining at 0.25 h", "setting": "[4]", "value": 48, "unit": "%"}]}, {"smiles": "O=C(c1ccc(CN2C(=O)c3ccc(Cl)cc3NC(=O)[C@H]2Cc2ccccn2)cc1)c1cccn2ncnc12", "values": [{"measurement": "IC50", "setting": "Toxin B [1]", "value": 1600, "unit": "nM"}, {"measurement": "remaining at 0.25 h", "setting": "[2]", "value": 15, "unit": "%"}, {"measurement": "IC50", "setting": "Toxin B [3]", "value": 61, "unit": "nM"}, {"measurement": "remaining at 0.25 h", "setting": "[4]", "value": 44, "unit": "%"}]}, {"smiles": "O=C(Nc1ccc(F)cn1)c1ccc(CN2C(=O)c3ccc(Cl)cc3NC(=O)[C@H]2Cc2ccccn2)cc1Cl", "values": [{"measurement": "IC50", "setting": "Toxin B [1]", "value": 130, "unit": "nM"}, {"measurement": "IC50", "setting": "Toxin A", "value": 1800, "unit": "nM"}, {"measurement": "remaining at 0.25 h", "setting": "[2]", "value": 88, "unit": "%"}, {"measurement": "IC50", "setting": "Toxin B [3]", "value": 4, "unit": "nM"}, {"measurement": "remaining at 0.25 h", "setting": "[4]", "value": 69, "unit": "%"}]}, {"smiles": "Cc1cc(CN2C(=O)c3ccc(Cl)cc3NC(=O)[C@H]2Cc2ccccn2)ccc1C(=O)Nc1ccc(F)cn1", "values": [{"measurement": "IC50", "setting": "Toxin B [1]", "value": 62, "unit": "nM"}, {"measurement": "IC50", "setting": "Toxin A", "value": 860, "unit": "nM"}, {"measurement": "remaining at 0.25 h", "setting": "[2]", "value": 85, "unit": "%"}, {"measurement": "IC50", "setting": "Toxin B [3]", "value": 8, "unit": "nM"}, {"measurement": "remaining at 0.25 h", "setting": "[4]", "value": 60, "unit": "%"}]}, {"smiles": "Cn1cc(C(=O)c2ccc(CN3C(=O)c4ccc(Cl)cc4NC(=O)[C@H]3Cc3ccccn3)cc2)c2ncccc21", "values": [{"measurement": "IC50", "setting": "Toxin B [1]", "value": 330, "unit": "nM"}, {"measurement": "IC50", "setting": "Toxin A", "value": 5300, "unit": "nM"}, {"measurement": "remaining at 0.25 h", "setting": "[2]", "value": 67, "unit": "%"}, {"measurement": "IC50", "setting": "Toxin B [3]", "value": 6, "unit": "nM"}, {"measurement": "remaining at 0.25 h", "setting": "[4]", "value": 76, "unit": "%"}]}, {"smiles": "Cc1cc(CN2C(=O)c3ccc(Cl)cc3NC(=O)[C@H]2Cc2ccccn2)ccc1C(=O)Nc1ccc(C#N)cn1", "values": [{"measurement": "IC50", "setting": "Toxin B [1]", "value": 78, "unit": "nM"}, {"measurement": "remaining at 0.25 h", "setting": "[2]", "value": 90, "unit": "%"}, {"measurement": "IC50", "setting": "Toxin B [3]", "value": 3, "unit": "nM"}, {"measurement": "remaining at 0.25 h", "setting": "[4]", "value": 70, "unit": "%"}]}, {"smiles": "Cc1ccc(NC(=O)c2ccc(CN3C(=O)c4ccc(Cl)cc4NC(=O)[C@H]3Cc3ccccn3)cc2Cl)nc1", "values": [{"measurement": "IC50", "setting": "Toxin B [1]", "value": 24, "unit": "nM"}, {"measurement": "IC50", "setting": "Toxin A", "value": 580, "unit": "nM"}, {"measurement": "remaining at 0.25 h", "setting": "[2]", "value": 57, "unit": "%"}, {"measurement": "IC50", "setting": "Toxin B [3]", "value": 5, "unit": "nM"}, {"measurement": "remaining at 0.25 h", "setting": "[4]", "value": 57, "unit": "%"}]}, {"smiles": "O=C(c1ccc(CN2C(=O)c3ccc(Cl)cc3NC(=O)[C@H]2Cc2ccccn2)cc1)c1ccccn1", "values": [{"measurement": "IC50", "setting": "Toxin B [1]", "value": 4200, "unit": "nM"}, {"measurement": "IC50", "setting": "Toxin A", "value": 37000, "unit": "nM"}, {"measurement": "remaining at 0.25 h", "setting": "[2]", "value": 64, "unit": "%"}, {"measurement": "IC50", "setting": "Toxin B [3]", "value": 45, "unit": "nM"}, {"measurement": "remaining at 0.25 h", "setting": "[4]", "value": 79, "unit": "%"}]}, {"smiles": "COc1ccc(NC(=O)c2ccc(CN3C(=O)c4ccc(Cl)cc4NC(=O)[C@H]3Cc3ccccn3)cc2Cl)nc1", "values": [{"measurement": "IC50", "setting": "Toxin B [1]", "value": 61, "unit": "nM"}, {"measurement": "IC50", "setting": "Toxin A", "value": 760, "unit": "nM"}, {"measurement": "remaining at 0.25 h", "setting": "[2]", "value": 100, "unit": "%"}, {"measurement": "remaining at 2 h", "setting": "[5]", "value": 100, "unit": "%"}, {"measurement": "IC50", "setting": "Toxin B [3]", "value": 5, "unit": "nM"}, {"measurement": "remaining at 0.25 h", "setting": "[4]", "value": 71, "unit": "%"}]}, {"smiles": "COc1cc(CN2C(=O)c3ccc(Cl)cc3NC(=O)[C@H]2Cc2ccccn2)ccc1C(=O)Nc1ccc(C(F)(F)F)cn1", "values": [{"measurement": "IC50", "setting": "Toxin B [1]", "value": 660, "unit": "nM"}, {"measurement": "IC50", "setting": "Toxin A", "value": 31000, "unit": "nM"}, {"measurement": "remaining at 0.25 h", "setting": "[2]", "value": 100, "unit": "%"}, {"measurement": "IC50", "setting": "Toxin B [3]", "value": 41, "unit": "nM"}, {"measurement": "remaining at 0.25 h", "setting": "[4]", "value": 83, "unit": "%"}]}, {"smiles": "COc1cnc(NC(=O)c2ccc(CN3C(=O)c4ccc(Cl)cc4NC(=O)[C@H]3Cc3ccccn3)cc2C)nc1", "values": [{"measurement": "IC50", "setting": "Toxin B [1]", "value": 29, "unit": "nM"}, {"measurement": "IC50", "setting": "Toxin A", "value": 690, "unit": "nM"}, {"measurement": "remaining at 0.25 h", "setting": "[2]", "value": 82, "unit": "%"}, {"measurement": "IC50", "setting": "Toxin B [3]", "value": 4, "unit": "nM"}, {"measurement": "remaining at 0.25 h", "setting": "[4]", "value": 39, "unit": "%"}]}]}
